{"source": "ChEMBL document CHEMBL3352327", "about": "“Catechol-rhodanine derivatives: Specific and promiscuous inhibitors of Escherichia coli deoxyxylulose phosphate reductoisomerase (DXR)” (Bioorg Med Chem, 2014)", "key": {"[1]": {"molecular_target": "T1, 1-deoxy-D-xylulose 5-phosphate reductoisomerase (Escherichia coli K-12, UniProt P45568)", "T1 sequence (P45568 whole entry)": "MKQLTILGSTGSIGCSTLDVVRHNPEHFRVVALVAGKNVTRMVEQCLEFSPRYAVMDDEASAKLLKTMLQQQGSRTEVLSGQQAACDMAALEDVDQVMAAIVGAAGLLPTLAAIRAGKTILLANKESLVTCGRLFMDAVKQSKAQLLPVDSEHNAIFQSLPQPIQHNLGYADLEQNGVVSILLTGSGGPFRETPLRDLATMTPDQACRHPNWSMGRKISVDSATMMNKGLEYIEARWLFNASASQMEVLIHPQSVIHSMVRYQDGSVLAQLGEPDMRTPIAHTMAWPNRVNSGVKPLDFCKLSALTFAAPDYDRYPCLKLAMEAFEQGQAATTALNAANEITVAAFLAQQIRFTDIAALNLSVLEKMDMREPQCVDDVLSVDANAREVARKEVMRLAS", "assay": "Inhibition of His-tagged Escherichia coli DXR pre-incubated for 2 mins before reaction initiation in presence of 160 uM NADPH in absence of 0.01% Triton X100"}, "[2]": {"molecular_target": "T2, 1-deoxy-D-xylulose 5-phosphate reductoisomerase (Escherichia coli K-12) (UniProt P45568)", "T2 sequence (whole entry)": "T1 sequence (P45568 whole entry)", "assay": "Inhibition of His-tagged Escherichia coli DXR at 20 uM pre-incubated for 2 mins before reaction initiation in presence of 160 uM NADPH in presence of 0.01% Triton X100", "method_in_brief": "(§1)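 His-tagged E. coli DXR at 37 °C in 50 mM Tris/HCl pH 7.5 with 3 mM MgCl2 and 2 mM DTT. Enzyme preincubated 2 min with inhibitor and 480 µM DXP, then started with NADPH (160 µM final). Run with or without 0.01% Triton X100. Final DMSO 0.4% (v/v). IC50 taken from % residual activity vs log[inhibitor]; otherwise % inhibition at 20 µM.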"}, "[3]": {"molecular_target": "T2, 1-deoxy-D-xylulose 5-phosphate reductoisomerase (Escherichia coli K-12)", "assay": "Inhibition of His-tagged Escherichia coli DXR at 6 uM pre-incubated for 2 mins before reaction initiation in absence of 160 uM NADPH", "method_in_brief": "(§2)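 H-DXR in 50 mM Tris/HCl pH 7.5, 3 mM MgCl2, 2 mM DTT, 37 °C. Enzyme preincubated 2 min with inhibitor at 6 µM, with or without NADPH (160 µM). Reaction started by DXP (480 µM final) to measure residual activity.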"}, "[4]": {"molecular_target": "T2, 1-deoxy-D-xylulose 5-phosphate reductoisomerase (Escherichia coli K-12)", "assay": "Inhibition of His-tagged Escherichia coli DXR at 6 uM pre-incubated for 2 mins before reaction initiation in presence of 160 uM NADPH", "method_in_brief": "as §2"}, "Malate dehydrogenase [5]": {"molecular_target": "T3, Malate dehydrogenase (Thermus thermophilus, UniProt P10584)", "T3 sequence (P10584 whole entry)": "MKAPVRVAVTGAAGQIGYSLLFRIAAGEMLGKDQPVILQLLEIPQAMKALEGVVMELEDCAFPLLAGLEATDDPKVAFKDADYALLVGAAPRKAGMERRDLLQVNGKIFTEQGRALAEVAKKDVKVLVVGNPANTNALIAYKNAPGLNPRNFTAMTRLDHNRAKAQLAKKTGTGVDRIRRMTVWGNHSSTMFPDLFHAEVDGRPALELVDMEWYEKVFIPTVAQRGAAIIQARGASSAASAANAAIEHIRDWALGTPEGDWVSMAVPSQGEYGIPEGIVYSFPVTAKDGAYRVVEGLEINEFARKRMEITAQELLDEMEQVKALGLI", "assay": "Inhibition of Thermus flavus MDH pre-incubated for 4 mins before reaction initiation in presence of OAA and NAPH in absence of 0.01% Triton X100 by UV-Vis spectrophotometry", "method_in_brief": "(§3)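 MDH in 50 mM Tris/HCl pH 7.5 at 37 °C. Preincubated 4 min with inhibitor, with or without 0.01% (w/v) Triton X100. Reaction started by successive addition of oxaloacetate (250 µM final) and NADH (160 µM final). Initial rates followed as A340 decrease. At least duplicate; 0.4% DMSO final.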"}, "[6]": {"molecular_target": "T4, Malate dehydrogenase (Thermus thermophilus) (UniProt P10584)", "T4 sequence (whole entry)": "T3 sequence (P10584 whole entry)", "assay": "Inhibition of Thermus flavus MDH at 10 uM pre-incubated for 4 mins before reaction initiation in presence of OAA and NAPH in presence of 0.01% Triton X100 by UV-Vis spectrophotometry", "method_in_brief": "as §3"}, "[7]": {"molecular_target": "T2, 1-deoxy-D-xylulose 5-phosphate reductoisomerase (Escherichia coli K-12)", "assay": "Inhibition of His-tagged Escherichia coli DXR at 20 uM pre-incubated for 2 mins before reaction initiation in presence of 160 uM NADPH in absence of 0.01% Triton X100", "method_in_brief": "as §1"}, "[8]": {"molecular_target": "T4, Malate dehydrogenase (Thermus thermophilus)", "assay": "Inhibition of Thermus flavus MDH at 50 uM pre-incubated for 4 mins before reaction initiation in presence of OAA and NAPH in absence of 0.01% Triton X100 by UV-Vis spectrophotometry", "method_in_brief": "as §3"}, "[9]": {"molecular_target": "T1, 1-deoxy-D-xylulose 5-phosphate reductoisomerase", "assay": "Inhibition of His-tagged Escherichia coli DXR pre-incubated for 2 mins before reaction initiation in presence of 160 uM NADPH in presence of 0.01% Triton X100", "method_in_brief": "as §1"}, "[10]": {"molecular_target": "T4, Malate dehydrogenase (Thermus thermophilus)", "assay": "Inhibition of Thermus flavus MDH at 50 uM pre-incubated for 4 mins before reaction initiation in presence of OAA and NAPH in presence of 0.01% Triton X100 by UV-Vis spectrophotometry", "method_in_brief": "as §3"}, "Escherichia coli [11]": {"tested_on": "Escherichia coli", "assay": "Antimicrobial activity against Escherichia coli XL1 Blue at 400 nmol/4 uL by paper disc diffusion method", "assay_type": "functional", "method_in_brief": "(§4)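 Paper disc diffusion on E. coli XL1 Blue. Discs impregnated with compound dissolved in DMSO (4 µL): 400 nmol in the initial screen, then 200 to 800 nmol. Read-out is the diameter of the growth inhibition zone (mm).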"}, "Escherichia coli [12]": {"tested_on": "Escherichia coli", "assay": "Antimicrobial activity against Escherichia coli XL1 Blue at 800 nmol/4 uL by paper disc diffusion method", "assay_type": "functional", "method_in_brief": "as §4"}, "[13]": {"assay": "Lipophilicity, log P of the compound", "assay_type": "physicochemical", "conditions": "octanol/water"}, "[14]": {"molecular_target": "T2, 1-deoxy-D-xylulose 5-phosphate reductoisomerase (Escherichia coli K-12)", "conditions": "1 to 8 uM"}, "[15]": {"molecular_target": "T2, 1-deoxy-D-xylulose 5-phosphate reductoisomerase (Escherichia coli K-12)", "assay": "Inhibition of His-tagged Escherichia coli DXR at 10 uM pre-incubated for 2 mins before reaction initiation in presence of 160 uM NADPH"}, "[16]": {"molecular_target": "T2, 1-deoxy-D-xylulose 5-phosphate reductoisomerase (Escherichia coli K-12)", "conditions": "10 uM"}, "Malate dehydrogenase [17]": {"molecular_target": "T3, Malate dehydrogenase", "assay": "Inhibition of Thermus flavus MDH pre-incubated for 4 mins before reaction initiation in presence of OAA and NAPH in presence of 0.01% Triton X100 by UV-Vis spectrophotometry", "method_in_brief": "as §3"}, "[18]": {"molecular_target": "T1, 1-deoxy-D-xylulose 5-phosphate reductoisomerase"}}, "note": "The source made the active and inactive calls. The calls are words filed in the database; no cut-off is given here.", "data": [{"smiles": "O=C(CN1C(=O)/C(=C/c2cccc(O)c2O)SC1=S)Nc1ccc(Oc2ccc(Cl)cc2)cc1", "values": [{"measurement": "IC50", "setting": "[1]", "result": 3.3, "unit": "µM"}, {"measurement": "inhibition", "setting": "[2]", "result": "< 5", "unit": "%"}, {"measurement": "inhibition", "setting": "[3]", "result": 63, "unit": "%"}, {"measurement": "inhibition", "setting": "[4]", "result": 43, "unit": "%"}, {"measurement": "IC50", "setting": "Malate dehydrogenase [5]", "result": 0.7, "unit": "µM"}, {"measurement": "inhibition", "setting": "[6]", "result": "< 5", "unit": "%"}]}, {"smiles": "O=C(O)CN1C(=O)/C(=C/c2ccccc2)SC1=S", "values": [{"measurement": "inhibition", "setting": "[7]", "result": "< 5", "unit": "%"}, {"measurement": "inhibition", "setting": "[8]", "result": "< 5", "unit": "%"}]}, {"smiles": "O=C(CN1C(=O)/C(=C/c2ccc(O)c(O)c2)SC1=S)NO", "values": [{"measurement": "IC50", "setting": "[1]", "result": 3.8, "unit": "µM"}, {"measurement": "IC50", "setting": "[9]", "result": 6.1, "unit": "µM"}, {"measurement": "inhibition", "setting": "[3]", "result": 70, "unit": "%"}, {"measurement": "inhibition", "setting": "[4]", "result": 29, "unit": "%"}, {"measurement": "IC50", "setting": "Malate dehydrogenase [5]", "result": 3.4, "unit": "µM"}, {"measurement": "inhibition", "setting": "[10]", "result": 53, "unit": "%"}, {"measurement": "inhibition zone (IZ)", "setting": "Escherichia coli [11]", "result": 14, "unit": "mm"}, {"measurement": "inhibition zone (IZ)", "setting": "Escherichia coli [12]", "result": 20, "unit": "mm"}, {"measurement": "logP", "setting": "[13]", "result": 1.8}, {"measurement": "inhibition", "setting": "[14]", "result": "Active"}]}, {"smiles": "Cc1ccc(Oc2ccc(NC(=O)CN3C(=O)/C(=C/c4ccc(O)c(O)c4)SC3=S)cc2)cc1", "values": [{"measurement": "inhibition", "setting": "[15]", "result": 53, "unit": "%"}, {"measurement": "IC50", "setting": "[1]", "result": 4.1, "unit": "µM"}, {"measurement": "inhibition", "setting": "[2]", "result": 10, "unit": "%"}, {"measurement": "inhibition", "setting": "[3]", "result": 38, "unit": "%"}, {"measurement": "inhibition", "setting": "[4]", "result": 30, "unit": "%"}, {"measurement": "IC50", "setting": "Malate dehydrogenase [5]", "result": 0.4, "unit": "µM"}, {"measurement": "inhibition", "setting": "[10]", "result": "< 5", "unit": "%"}, {"measurement": "inhibition", "setting": "[16]", "result": "< 5", "unit": "%"}]}, {"smiles": "O=C(CN1C(=O)/C(=C/c2ccc(O)c(O)c2)SC1=S)Nc1ccc(Oc2ccc(Cl)cc2)cc1", "values": [{"measurement": "IC50", "setting": "[1]", "result": 3.2, "unit": "µM"}, {"measurement": "inhibition", "setting": "[2]", "result": "< 5", "unit": "%"}, {"measurement": "inhibition", "setting": "[3]", "result": 64, "unit": "%"}, {"measurement": "inhibition", "setting": "[4]", "result": 41, "unit": "%"}, {"measurement": "IC50", "setting": "Malate dehydrogenase [5]", "result": 0.5, "unit": "µM"}, {"measurement": "inhibition", "setting": "[10]", "result": "< 5", "unit": "%"}]}, {"smiles": "O=C(CN1C(=O)/C(=C/c2ccc(O)cc2O)SC1=S)Nc1ccc(Oc2ccc(Cl)cc2)cc1", "values": [{"measurement": "IC50", "setting": "[1]", "result": 58, "unit": "µM"}, {"measurement": "IC50", "setting": "Malate dehydrogenase [5]", "result": 1.3, "unit": "µM"}, {"measurement": "inhibition", "setting": "[6]", "result": "< 5", "unit": "%"}]}, {"smiles": "O=C(O)CN1C(=O)/C(=C/c2ccc(O)c(O)c2)SC1=S", "values": [{"measurement": "IC50", "setting": "[1]", "result": 3.1, "unit": "µM"}, {"measurement": "IC50", "setting": "[9]", "result": 4.4, "unit": "µM"}, {"measurement": "inhibition", "setting": "[3]", "result": 61, "unit": "%"}, {"measurement": "inhibition", "setting": "[4]", "result": 41, "unit": "%"}, {"measurement": "IC50", "setting": "Malate dehydrogenase [5]", "result": 4.7, "unit": "µM"}, {"measurement": "IC50", "setting": "Malate dehydrogenase [17]", "result": 15, "unit": "µM"}, {"measurement": "logP", "setting": "[13]", "result": 1}, {"measurement": "Ki", "setting": "[18]", "result": 7.7, "unit": "µM"}, {"measurement": "alphaKi", "setting": "[14]", "result": 3, "unit": "µM"}]}, {"smiles": "Cc1ccc(Oc2ccc(NC(=O)CN3C(=O)/C(=C/c4cccc(O)c4O)SC3=S)cc2)cc1", "values": [{"measurement": "IC50", "setting": "[1]", "result": 3.6, "unit": "µM"}, {"measurement": "inhibition", "setting": "[2]", "result": "< 5", "unit": "%"}, {"measurement": "inhibition", "setting": "[3]", "result": 60, "unit": "%"}, {"measurement": "inhibition", "setting": "[4]", "result": 38, "unit": "%"}, {"measurement": "IC50", "setting": "Malate dehydrogenase [5]", "result": 1, "unit": "µM"}, {"measurement": "inhibition", "setting": "[6]", "result": "< 5", "unit": "%"}]}]}
